Laboratory results reported in the M2OR odorant receptor database.

Key:
Settings in all cases: stereoisomer not certain
[1] = target: T1, UniProt E9Q546
T1 sequence (whole entry): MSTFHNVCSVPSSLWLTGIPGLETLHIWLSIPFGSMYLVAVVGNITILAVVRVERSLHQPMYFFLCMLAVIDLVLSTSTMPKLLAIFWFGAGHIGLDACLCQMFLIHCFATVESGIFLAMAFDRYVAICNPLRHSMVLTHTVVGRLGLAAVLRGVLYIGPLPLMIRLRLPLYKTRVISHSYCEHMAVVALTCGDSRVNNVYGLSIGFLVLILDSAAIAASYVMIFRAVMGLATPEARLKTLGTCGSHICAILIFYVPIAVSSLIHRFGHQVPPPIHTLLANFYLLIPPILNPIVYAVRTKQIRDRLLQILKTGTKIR
Method in brief: (§1)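 Each receptor–molecule pair is labelled responsive or non-responsive (inactive) according to whether the original authors judged the measured signal statistically different from baseline. The data were taken from the main text and supplementary material of published papers and checked for typos and inconsistencies. Assay methods differed by source, with transient luciferase assays in mammalian cell lines being common.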

[2] = target: T2, UniProt K7N609
T2 sequence (whole entry): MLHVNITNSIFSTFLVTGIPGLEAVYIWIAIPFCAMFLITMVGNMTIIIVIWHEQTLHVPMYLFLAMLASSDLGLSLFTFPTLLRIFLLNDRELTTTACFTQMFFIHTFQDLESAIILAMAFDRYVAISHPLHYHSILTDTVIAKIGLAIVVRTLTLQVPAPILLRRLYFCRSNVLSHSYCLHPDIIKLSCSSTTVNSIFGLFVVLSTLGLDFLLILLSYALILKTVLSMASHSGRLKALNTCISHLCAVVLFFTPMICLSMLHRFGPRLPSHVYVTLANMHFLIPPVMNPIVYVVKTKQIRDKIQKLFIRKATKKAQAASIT
Method in brief: as §1

[3] = target: T3, UniProt E9PZ66
T3 sequence (whole entry): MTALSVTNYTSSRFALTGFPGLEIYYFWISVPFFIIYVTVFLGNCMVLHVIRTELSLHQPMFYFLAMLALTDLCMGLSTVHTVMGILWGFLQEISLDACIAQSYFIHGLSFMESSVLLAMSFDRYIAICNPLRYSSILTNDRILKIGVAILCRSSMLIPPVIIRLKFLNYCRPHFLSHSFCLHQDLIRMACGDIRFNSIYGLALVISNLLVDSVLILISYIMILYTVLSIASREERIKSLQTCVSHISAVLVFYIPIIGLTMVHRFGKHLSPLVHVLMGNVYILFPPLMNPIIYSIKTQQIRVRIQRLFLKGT
Method in brief: as §1

[4] = target: T4, UniProt E9Q4X7
T4 sequence (whole entry): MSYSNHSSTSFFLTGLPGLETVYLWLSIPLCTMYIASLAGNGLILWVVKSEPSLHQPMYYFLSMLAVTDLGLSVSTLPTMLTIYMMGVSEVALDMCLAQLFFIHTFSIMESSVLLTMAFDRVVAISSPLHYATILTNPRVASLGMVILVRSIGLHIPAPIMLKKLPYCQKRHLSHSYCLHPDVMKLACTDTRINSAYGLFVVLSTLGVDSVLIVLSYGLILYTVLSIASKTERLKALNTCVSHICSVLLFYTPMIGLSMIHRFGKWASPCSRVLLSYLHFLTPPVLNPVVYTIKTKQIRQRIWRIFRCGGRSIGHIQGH
Method in brief: as §1

[5] = target: T5, UniProt E9Q6Z7
T5 sequence (whole entry): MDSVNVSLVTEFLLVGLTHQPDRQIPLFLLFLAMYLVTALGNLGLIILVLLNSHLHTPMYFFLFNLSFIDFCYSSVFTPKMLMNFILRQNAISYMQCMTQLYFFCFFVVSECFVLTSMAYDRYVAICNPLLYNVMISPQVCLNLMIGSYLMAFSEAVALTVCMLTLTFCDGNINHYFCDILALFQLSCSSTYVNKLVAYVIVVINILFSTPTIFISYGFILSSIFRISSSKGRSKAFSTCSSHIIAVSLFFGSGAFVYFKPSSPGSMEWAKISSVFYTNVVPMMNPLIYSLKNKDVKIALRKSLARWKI
Method in brief: as §1

Measured: odorant receptor agonist call;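 note: active if original authors judged signal statistically different from baseline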

CCCCCCC(=O)[O-].[H+]
inactive: [1] | [2]

O=C(c1ccccc1)c1ccccc1
inactive: all assays above

CCCC(=O)C(C)=O
inactive: all assays above

CCCCCCCCCC(=O)[O-].[H+]
active: [1]
inactive: all other assays above

c1ccccc1
inactive: all assays above

CCCCCCCCCS
inactive: all assays above

CCCCCC1=C(C)CCC1=O
inactive: all assays above

CC(=O)OCc1ccccc1
inactive: all assays above

CCCCCOC(=O)CCCCC
inactive: all assays above

CC(=O)OCC=C(C)C
inactive: all assays above

CCCCCO
inactive: [1] | [2]

CCCCCCCC(=O)[O-].[H+]
active: [1]
inactive: [2]
